The text below walks through data of ChEMBL document CHEMBL1154740, “Efficient microwave combinatorial synthesis of novel indolic arylpiperazine derivatives as serotoninergic ligands” (Eur J Med Chem, 2010).

Usually Ki stands for a dissociation constant, usually derived from enzyme kinetics or from competition with a known ligand.

SMILES strings stand for the structures.

Assay [1] addresses T1, Adrenergic receptor alpha-1 (Rattus norvegicus, UniProt P15823+P23944+P43140).
T1 sequence (P15823 whole entry): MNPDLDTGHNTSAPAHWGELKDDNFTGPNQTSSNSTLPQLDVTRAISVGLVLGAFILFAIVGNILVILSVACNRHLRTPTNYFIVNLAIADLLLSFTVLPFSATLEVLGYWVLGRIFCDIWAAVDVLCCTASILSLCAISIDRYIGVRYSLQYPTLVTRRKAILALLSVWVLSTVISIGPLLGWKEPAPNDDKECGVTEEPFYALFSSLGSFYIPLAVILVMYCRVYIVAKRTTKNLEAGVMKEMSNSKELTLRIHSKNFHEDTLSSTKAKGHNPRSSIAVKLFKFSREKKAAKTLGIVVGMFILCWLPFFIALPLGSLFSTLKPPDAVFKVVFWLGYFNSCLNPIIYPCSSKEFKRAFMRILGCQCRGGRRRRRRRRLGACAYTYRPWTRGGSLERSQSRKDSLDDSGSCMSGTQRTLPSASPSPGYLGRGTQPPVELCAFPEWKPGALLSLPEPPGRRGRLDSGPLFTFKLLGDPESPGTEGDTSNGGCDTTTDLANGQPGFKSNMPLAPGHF
T1 sequence (P23944 whole entry): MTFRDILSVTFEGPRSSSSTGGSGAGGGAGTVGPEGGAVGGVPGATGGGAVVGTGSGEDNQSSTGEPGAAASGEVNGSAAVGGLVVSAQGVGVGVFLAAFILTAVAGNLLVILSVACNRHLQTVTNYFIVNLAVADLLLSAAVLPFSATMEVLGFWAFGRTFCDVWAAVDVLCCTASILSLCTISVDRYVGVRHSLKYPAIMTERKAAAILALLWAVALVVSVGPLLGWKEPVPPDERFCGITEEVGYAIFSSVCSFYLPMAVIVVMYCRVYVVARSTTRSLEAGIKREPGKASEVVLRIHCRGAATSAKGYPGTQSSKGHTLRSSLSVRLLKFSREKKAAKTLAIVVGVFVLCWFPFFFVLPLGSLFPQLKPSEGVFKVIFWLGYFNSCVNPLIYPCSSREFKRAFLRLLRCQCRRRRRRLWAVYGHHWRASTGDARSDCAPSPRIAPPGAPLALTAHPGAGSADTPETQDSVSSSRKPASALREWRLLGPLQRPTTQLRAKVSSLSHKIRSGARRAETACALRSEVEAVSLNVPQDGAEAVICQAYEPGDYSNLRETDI
T1 sequence (P43140 whole entry): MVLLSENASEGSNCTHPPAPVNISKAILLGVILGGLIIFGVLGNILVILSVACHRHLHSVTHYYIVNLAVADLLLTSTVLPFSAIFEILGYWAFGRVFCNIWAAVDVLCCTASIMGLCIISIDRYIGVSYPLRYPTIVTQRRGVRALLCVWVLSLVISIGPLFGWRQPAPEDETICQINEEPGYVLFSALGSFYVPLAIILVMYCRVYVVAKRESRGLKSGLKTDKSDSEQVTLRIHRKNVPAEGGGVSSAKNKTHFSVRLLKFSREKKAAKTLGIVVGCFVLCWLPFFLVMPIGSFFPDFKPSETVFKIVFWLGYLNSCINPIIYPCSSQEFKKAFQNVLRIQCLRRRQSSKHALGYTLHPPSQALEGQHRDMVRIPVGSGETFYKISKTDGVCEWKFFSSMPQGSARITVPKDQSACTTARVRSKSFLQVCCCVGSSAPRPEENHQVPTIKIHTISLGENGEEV
Put plainly: Displacement of [3H]prozosine from alpha1 adrenergic receptor in rat brain cortex by liquid scintillation counting. It counts as tissue-based. A digest of the protocol: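 Brain cortex membranes (10 mg fresh tissue) in 50 mM Tris–HCl pH 7.4 at 25 °C. [3H]prazosin at 0.4 nM final, incubated 30 min at 25 °C, GF/B filtration. Nonspecific binding with […]. Ki from IC50 via Cheng–Prusoff.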
On the technique in general: Displacement assays read how much labelled ligand stays bound in the presence of the test substance.

Assay [2] concerns the target T2, 5-hydroxytryptamine receptor 1A (Rattus norvegicus, UniProt P19327).
T2 sequence (P19327 whole entry): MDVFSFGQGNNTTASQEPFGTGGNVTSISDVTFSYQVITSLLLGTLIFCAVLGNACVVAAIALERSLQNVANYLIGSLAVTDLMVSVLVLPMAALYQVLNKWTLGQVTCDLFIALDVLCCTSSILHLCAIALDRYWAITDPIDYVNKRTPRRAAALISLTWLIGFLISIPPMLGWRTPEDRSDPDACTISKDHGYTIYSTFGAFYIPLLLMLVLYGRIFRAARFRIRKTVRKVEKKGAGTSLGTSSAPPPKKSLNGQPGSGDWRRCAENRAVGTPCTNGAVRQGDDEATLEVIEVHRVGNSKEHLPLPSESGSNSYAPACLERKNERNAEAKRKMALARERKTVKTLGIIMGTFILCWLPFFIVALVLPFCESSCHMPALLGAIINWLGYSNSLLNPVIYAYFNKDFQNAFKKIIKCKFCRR
Put plainly: Displacement of [3H]8OH-DPAT from 5HT1A in Sprague-Dawley rat brain cortex by liquid scintillation counting. Particulars: read-out: Ki. A digest of the protocol: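 Male Sprague–Dawley rat (180–220 g) cerebral cortex membranes, washed and preincubated 10 min at 37 °C, in Tris–HCl pH 7.7 with pargyline, 4 mM CaCl2, 0.1% ascorbate. [3H]-8-OH-DPAT at 0.1 nM final, 30 min at 37 °C, GF/B filtration. Nonspecific binding defined with 5-HT. Six concentrations in triplicate; IC50 converted to Ki by Cheng–Prusoff using Scatchard KD.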

Assay [3] addresses T3, 5-hydroxytryptamine receptor 2C (Rattus norvegicus, UniProt P08909).
T3 sequence (P08909 whole entry): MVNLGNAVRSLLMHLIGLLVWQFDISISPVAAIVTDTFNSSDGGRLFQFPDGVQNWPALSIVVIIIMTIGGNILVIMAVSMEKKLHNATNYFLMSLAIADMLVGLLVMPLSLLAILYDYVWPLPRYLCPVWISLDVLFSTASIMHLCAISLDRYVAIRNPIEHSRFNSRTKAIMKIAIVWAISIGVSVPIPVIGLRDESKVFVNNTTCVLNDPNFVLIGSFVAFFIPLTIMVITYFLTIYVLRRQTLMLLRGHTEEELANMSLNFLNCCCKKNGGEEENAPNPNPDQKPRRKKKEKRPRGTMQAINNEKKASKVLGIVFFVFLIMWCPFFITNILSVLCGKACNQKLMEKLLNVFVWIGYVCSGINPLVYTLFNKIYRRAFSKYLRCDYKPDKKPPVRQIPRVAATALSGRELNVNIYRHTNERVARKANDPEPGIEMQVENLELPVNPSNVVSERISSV
Put plainly: Displacement of [3H]mesulergine from 5HT2C in Sprague-Dawley rat brain cortex by liquid scintillation counting. Particulars: read-out: Ki. A digest of the protocol: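 Frontal cortex of male Sprague–Dawley rats (180–220 g), in 50 mM Tris-HCl, 0.5 mM EDTA, 10 mM MgCl2, pH 7.4, plus 0.1% ascorbate and pargyline. Triplicate 2.0 mL assays: 5-HT2A with 5 mg tissue and 0.4 nM [3H]ketanserin; 5-HT2C with 10 mg tissue and 1 nM [3H]mesulergine. 15 min at 37 °C, PEI-soaked filters. IC50 from six concentrations converted to Ki (Cheng–Prusoff).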

For the compound `CCOC(=O)c1cc2cc(OCCCN3CCN(c4ccc(OC)cc4)CC3)ccc2[nH]1`, the figures for the inhibition constant Ki in assay [1], in assay [2] and in assay [3] were 514 nM, 10 µM and 50.4 nM, respectively.
Regarding `CCOC(=O)c1cc2cc(OCCCN3CCN(c4cccc(Cl)c4)CC3)ccc2[nH]1`, the Ki in assay [1] worked out at 32.9 nM; in assay [2], 0.039 µM; in assay [3], 1.28 nM.
Take `CCOC(=O)c1cc2cc(OCCCN3CCN(Cc4ccc5c(c4)OCO5)CC3)ccc2[nH]1`: the Ki in assay [1] turned out to be 338 nM; in assay [2], 10 µM; in assay [3], 43.6 nM.
